Screens: PubChem BioAssay, Sanford-Burnham Center for Chemical Genomics
eIF4H FP inh: inhibitors of RNA binding by human eIF4H. inhibition, % at 35 µM. 0.94% of 290,000 active. eIF4H fluorescence polarization binding assay;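 also: calls also rest on retests at 20 µM and on dose response follow-up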
SKN-1 block: inhibitors of C. elegans SKN-1. C. elegans VP596 Pgst-4::GFP/RFP ratio, acrylamide-induced, 24 h. inhibition, % at 21.8 µM. 0.49% of 360,000 active. AID 624304;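 active = interference check ratio from 0.5 to 1.5 plus GFP to RFP signal ratio inhibition reaching or exceeding a fixed threshold, cut at about 30% in these data, passing the limit was not always enough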
PABP FP inh: blocks human PABP binding to poly(A) RNA | P11940 | fluorescence polarization | calls only at 35 µM | 1% of 290,000 active;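 also: calls also rest on retests at 20 µM and on dose response follow-up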
MLLE-PAM2 inh: inhibitors of microRNA-mediated deadenylation, human PABP1 MLLE binding. P11940. GST-MLLE / FITC-PAM2 fluorescence polarization. inhibition, % at 20 µM. 0.36% of 360,000 active; in the data active = inhibition above about 35%, passing the limit was not always enough;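 also: plate controls were DMSO wells with GST-MLLE for no effect and wells lacking GST-MLLE protein for full effect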
MT1-MMP act inh: inhibitors of human MT1-MMP activation; P50281; HT1080 RFP-PRO-GFP cells, GFP/RFP ratio fluorescence, overnight; percent of plate control window, DMSO zero; GFP/RFP ratio change, % at 20 µM; 0.061% of 360,000 active; AID 651647;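 active = GFP/RFP ratio change of at least 30% with cell ATP level not reduced by more than half and red fluorescence within 50% of control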
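Material – HT1080 RFP-PRO-GFP cells · Control set – DMSO wells and RFP-L50D-GFP cells · Incubation – overnight cell settling, then overnight compound exposure, 37 °C, 5% CO2 · Compound dosing – single-point 20 µM compound, 1% DMSO · Read-out – GFP/RFP fluorescence ratio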
Active calls of the source: *; i = inactive; ? = inconclusive; / = not tested or not shown; + = active, no number. Most compounds without a hit are left out; they make up all but 1.8% or so of the library. Unless noted, no rule for the calls is given here.

SMILES	eIF4H FP inh	SKN-1 block	PABP FP inh	MLLE-PAM2 inh	MT1-MMP act inh
N#Cc1c(=O)c2nc(NCc3ccccc3)ncc2n2ccccc12	83.5*	-13.0	+	10.1	-7.1
COc1ccc2cc(CN(CCc3ccccc3)Cc3nnnn3Cc3ccco3)c(=O)[nH]c2c1	54.9*	-11.3	+	-14.9	-8.3
OC(CC1CC12c1ccccc1-c1ncccc12)(c1ccccc1)c1ccccc1 (stereo unspecified)	1.6	5.9	i	6.0	-35.8
Clc1ccc(N2CCN(/N=C/c3cccnc3)CC2)cc1	-9.3	66.0*	i	4.8	4.3
O=C(NCCc1ccccc1)C1CCCN1C(=O)NCc1ccccc1 (stereo unspecified)	-9.4	8.5	i	-2.1	-1.0
COc1ccc(S(=O)(=O)C(C#N)c2nc3ccccc3nc2N2CCCCC2)cc1 (stereo unspecified)	97.2*	17.7	+	51.9	-68.1
Cc1ccc(CN(C)C(=O)COC(=O)CSc2ccc([N+](=O)[O-])cc2)cc1	/	3.0	/	43.3*	-0.1
O=C(O)c1ccc2[nH]c3c(c2c1)CSCC3	56.2*	15.0	i	33.4	-0.5
CC1=C(C(=O)N2CCOCC2)CC(CC(=O)NC2CCCCC2)C(=O)N1CCCN1CCCC1=O (stereo unspecified)	/	3.0	/	-1.1	5.4
CCN(CC)c1ccc(C(=O)NNC(=O)CN2C(=O)NC3(CCCCC3)C2=O)cc1	/	14.8	/	-2.4	0.4
CCn1c(SCC(=O)N/N=C/c2c[nH]c3ccccc23)nnc1-c1ccc(Cl)cc1	+	5.0	i	-8.0	0.9
COc1ccc(C(C)(O)c2nc(-c3ccc(F)cc3OC)cs2)cc1 (stereo unspecified)	/	20.9	/	-6.4	-6.6
O=C(NCc1ccncc1)c1cccc(S(=O)(=O)NCc2ccccc2)c1	13.0	-7.8	+	5.1	-0.5
O=C1N/C(=C/c2cccn2-c2ccccc2)C(=O)N1Cc1ccc(F)cc1	+	9.5	+	-9.5	8.3
CC(NC(=O)CSC1=NCCS1)c1ccccc1 (stereo unspecified)	-11.9	14.1	i	45.7*	-0.9
CCCNC(=O)COC(=O)C1CCN(S(=O)(=O)c2ccc3c(c2)OCCO3)CC1	/	45.3*	/	-11.0	-0.1
CCc1c(C)sc(NC(=O)c2cc(C3CC3)on2)c1C#N	-8.2	16.9	i	36.4*	4.9
Cc1ccc(CSc2nc3c(c(N(C)C)n2)CCCC3)cc1	-1.8	3.9	i	-6.0	-9.2
CCOc1ccc(C(CN2CCOCC2)C(C)=O)cc1OC (stereo unspecified)	/	7.5	/	-12.8	-0.1
CC(C)COc1ccc(-c2nn(-c3ccccc3)cc2/C=C2/SC(=S)N(CC(=O)O)C2=O)cc1	92.8*	-0.2	i	-1.9	-1.9
CCOC(=S)SCc1cn2cccc(C)c2n1	55.9	9.1	i	38.9*	1.5
O=C(N/N=C/c1ccc(O)c(O)c1O)/C(=C/c1ccc([N+](=O)[O-])cc1)NC(=O)c1ccccc1	104.9*	5.6	+	37.0	4.6
Cn1c(N=Nc2ccc(N3CCOCC3)cc2)[n+](C)c2ccccc21	2.9	39.5*	i	-19.2	7.2
Cc1ccsc1C=Nc1ccc(O)cc1	51.1*	28.0*	i	21.6	9.2
Cc1ccc(S(=O)(=O)C(C#N)c2nc3ccccc3nc2N2CCN(C)CC2)cc1C (stereo unspecified)	121.5*	-8.5	+	23.3	-20.0
SMILES	eIF4H FP inh	SKN-1 block	PABP FP inh	MLLE-PAM2 inh	MT1-MMP act inh
C=CCNc1nnc(SCC(=O)N2CCC(C(N)=O)CC2)s1	/	9.5	/	6.6	1.9
S=C(c1ccc(N2CCCC2)cc1)N1CCCCC1	-4.4	-21.2	i	3.4	1.0
CC(/C=N/NC(=O)CSc1nnc(SCc2ccccc2)s1)=C\c1ccco1	68.6*	14.1	+	-100.2	4.0
CCOC(=O)C1CCN(C(=O)COC(=O)/C=C/c2ccc([N+](=O)[O-])cc2)CC1	/	9.0	/	3.9	3.2
CCCCOC(=O)c1ccc(NC(C)=O)cc1	-2.4	8.6	i	-9.5	-1.0
N#Cc1c(SCC(=O)Nc2ccc(Cl)cc2Cl)sc2c(O)cc(=O)[nH]c12	16.7	13.4	i	-13.9	0.5
N#CCC(=O)Nc1ccc(C(=O)NNC(=O)c2ccccc2-n2cccc2)cc1	/	-2.9	/	-4.4	-4.0
Cc1cc(C)n(-c2nc3ccccc3s2)n1	-4.5	-5.6	i	1.4	8.5
COc1cccc(-c2cc(C(=O)NC3CC3)c3ccccc3n2)c1	1.5	10.0	i	-3.6	-3.5
CCC(C)N1C(=O)N(c2cccc(Cl)c2)C(C)(O)CC1(C)C (stereo unspecified)	-4.8	0.1	i	2.6	-0.6
COc1ccc(NC(=O)NNC(=O)CCc2ccc(O)c(O)c2)cc1OC	56.8*	13.9	i	-6.4	0.9
COc1ccc2c(c1)OC/C(=C/c1cccs1)C2=O	-3.5	53.6*	i	-14.7	3.1
CCOC(=O)c1c(Nc2ccc(Cl)cc2)sc(/C=C2\C=Nc3ccccc32)c1O	?	10.5	+	-55.0	-28.4
CCCCN(C=O)c1c(CC)nc2c(OCC3CCCCC3)cccn12	/	-5.4	/	-10.0	-2.7
Cc1ccc(C2C(C#N)=C(N)Oc3n[nH]c(-c4ccccc4)c32)o1 (stereo unspecified)	-5.0	13.0	i	-15.9	-4.4
COc1ccc(CNC(=O)C(c2ccco2)N(Cc2cccs2)C(=O)Cc2cccs2)cc1 (stereo unspecified)	-9.3	1.8	i	7.1	-5.7
COc1ccc(NS(=O)(=O)c2cccc(C(=O)NNC(=O)c3cncc(Br)c3)c2)cc1	/	-2.0	/	6.4	3.7
COc1ccc(/C=C2\SC(=O)N(CC(=O)NC3CCS(=O)(=O)C3)C2=O)cc1 (stereo unspecified)	-4.8	-11.8	i	5.2	5.6
O=C(Nc1nc2ccsc2c(=O)s1)c1ccco1	64.1*	-0.2	i	-5.9	-3.3
COCCn1c(C)cc(C(=O)COC(=O)c2cc3c(s2)CCC3)c1C	90.9*	-12.3	+	4.9	1.2
Clc1ccc(CSc2nnc(-c3ccc4c(c3)OCO4)o2)cc1	-4.5	11.3	i	-5.1	0.9
COc1ccc(NC(=O)c2ccc(=O)[nH]c2)cc1S(=O)(=O)N1CCOCC1	/	-1.2	/	-13.4	-0.2
Cc1ccc(OC(=O)CCNC(=O)c2ccccc2Cl)c(Br)c1	/	-7.5	/	2.6	0.4
CCCCCCCCCCCCCCCC[n+]1cccc2ccccc21	1.8	53.2*	i	-142.8	-45.1
COc1cc(C(C)=O)ccc1OCC(=O)N1CCCC1c1ccc2c(c1)OCCCO2 (stereo unspecified)	/	-3.9	/	6.5	-0.9
CCN(Cc1ccc(Br)s1)C(=O)CSc1nnc(C2CC2)n1C1CC1	/	16.1	/	6.2	-4.5
